# Only some compounds are listed: those with a hit (about 6.8% of all), similar ones and a draw of the others.
# HCV core dimer – inhibitors of HCV core protein dimerization, primary screen, biochemical, TR-FRET, high-throughput; TR-FRET GST/Flag-core106 dimerization, 1536-well; inhibition, % at 5 µM; hit rate 0.33% among 300,000;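 active = inhibition above the mean of all tested compounds plus 3 SD, set per screening campaign, cut at about 45% in these data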
#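 Material: Tagged HCV core106 pair (GST and Flag) | Amount: GST-core106 13.5 nM, Flag-core106 17 nM | Medium: KF-containing HEPES buffer, pH 7.45, DTT, CHAPS, BSA | Reagent: Eu donor and XL665 acceptor anti-tag antibodies | Schedule: 4 h at 22.5 °C | Technique: Time-resolved FRET, ex 340 nm, em 617 and 671 nm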
# AI-2 QS modul – Vibrio harveyi AI-2 quorum sensing modulators, primary screen, JMH597 strain, luminescence/OD600 ratio. Vibrio harveyi JMH597 AI-2 luminescence/OD600 ratio, 9 h; active compounds read low; strain lacks LuxN and CqsS sensors; 0 = neutral-control median. activity change, % at 7.5 µM. hit rate 0.4% among 300,000; in the data active = activity change below about -75%, passing the limit was not always enough;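 note: luminescence divided by OD600 gain over 9 h not by final OD600 alone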
# PHOSPHO1 inh – PubChem AID 1565. recombinant PHOSPHO1, absorbance phosphatase assay. Phosphoethanolamine/phosphocholine phosphatase (Homo sapiens), Q8TCT1. inhibition, % at 13.3 µM. hit rate 1.1% among 290,000; in the data active = inhibition above about 60%
# HSF1 activator – HSF-1 activators, primary screen, NIH3T3-HGL cells, MG132 stress, luminescence, single point; activation, % at 9 µM; hit rate 1.7% among 300,000; NIH3T3-HGL HSF-1 luciferase reporter, 8 h; 100% = twice DMSO control signal;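 active = mean replicate activation of at least 50% with a set share of replicates each reaching 50%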
# HSF1 inh – HSF1 inhibitors in luciferase reporter cells, primary screen, cell-based, NIH3T3, luminescence. NIH3T3-HGL HSE-luciferase, MG132-induced, luminescence 8 h; active compounds read low. activity change, negative = inhibition, % at 7.5 µM (by protocol). hit rate 0.77% among 300,000. AID 2098, 2009;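 active = more than half of replicate wells show activity change below -50%, luminescence cut by over half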;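 note: luciferase reports HSF-1 transcriptional activity via heat shock element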
# ALR inh – inhibitors of human ALR sulfhydryl oxidase, primary screen, biochemical, H2O2 detection, HRP-luminol luminescence, single point; FAD-linked sulfhydryl oxidase ALR (Homo sapiens), P55789; purified ALR, DTT oxidation; inhibition, % (test concentration not listed); hit rate 3.8% among 290,000; AID 485317, 2010;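 active = mean replicate inhibition above about 79%, with every replicate also reaching it, limit read from the data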
# Target sequence (P55789 whole entry, looked up): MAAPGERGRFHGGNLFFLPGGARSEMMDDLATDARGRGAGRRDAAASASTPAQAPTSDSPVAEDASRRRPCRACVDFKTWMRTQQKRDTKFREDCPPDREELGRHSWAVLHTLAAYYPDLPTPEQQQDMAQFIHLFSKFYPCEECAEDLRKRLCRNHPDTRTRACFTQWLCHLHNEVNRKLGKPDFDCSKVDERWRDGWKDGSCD
# Hits are given with their value; – = inactive; · = not tested or not shown.
SMILES,HCV core dimer,AI-2 QS modul,PHOSPHO1 inh,HSF1 activator,HSF1 inh,ALR inh
COc1ccc(-c2oc(NC(=O)c3ccc(C)cc3)c(C#N)c2-c2ccc(OC)cc2)cc1,60,–,–,–,–,–
COC(=O)c1ccccc1OCCCN(C)C,–,–,–,–,–,–
Cc1cc([N+](=O)[O-])ccc1NC(=O)c1sc2ncn(CC(=O)N3CCOCC3)c(=O)c2c1C,–,–,–,–,–,–
CCOc1cc(CNCC(O)c2ccccc2)cc(Cl)c1OC (stereo not drawn),–,–,62,–,–,99
C=CCC(=O)N1CCCC(CO)(Cc2ccc(F)cc2F)C1 (stereo not drawn),–,–,–,–,–,–
Cc1nn(C(C)C(=O)NNC(=S)Nc2ccc(F)cc2)c(C)c1[N+](=O)[O-] (stereo not drawn),–,–,72,–,–,–
O=C(NNC(=S)NC(=O)c1ccco1)c1ccc(F)cc1,–,-104,–,–,–,97
COc1ccc2ccccc2c1C1CC(=O)N2CN(C)CSC2=C1C#N (stereo not drawn),–,–,–,–,–,–
CCCNC(=O)Cn1c(=O)/c(=C\c2ccc(-c3cccc([N+](=O)[O-])c3)o2)s/c1=C\C(=O)C(C)(C)C,57,–,–,–,–,–
CSc1ncccc1C(=O)NC(C)CCc1ccccc1 (stereo not drawn),–,–,–,–,–,–
CC[n+]1cc(-c2ccccc2)nc(N2CCOCC2)n1,–,–,100,–,–,–
Clc1ccc(-c2nnc3sc(-c4ccco4)nn23)c(Cl)c1,·,·,–,·,·,·
O=C(CC1C(=O)NCCN1C(=S)Nc1ccccc1)Nc1ccc2c(c1)OCCO2 (stereo not drawn),–,–,–,–,–,–
Fc1ccc(NC(=S)N2CCCC2)cc1Cl,–,–,–,–,–,–
COc1ccc(C(=O)Oc2ccc(/C=N/NC(=O)c3ccccc3OC)cc2[N+](=O)[O-])cc1,–,–,–,–,–,·
CCOC(=O)C1(CCc2ccccc2)CCN(C(=O)CN2C(=O)CSC2=O)CC1,–,–,–,–,–,–
Cc1cccc(C)c1NC(=O)COC(=O)c1cccc2c1C(=O)c1ccccc1C2=O,–,–,–,82,–,·
Cc1cc(Cl)ccc1N=c1ssnc1Cl,–,–,95.8,·,·,–
CCN1CCN(C(=S)c2ccc(Br)cc2)CC1,–,–,–,–,–,–
C=CCN1C=CC(=C/C=C(/C#N)C(=O)OCC)C=C1,–,–,–,–,–,84
O=C(CSc1ccccc1)Nc1cccc(NC(=O)c2ccco2)c1,–,–,–,–,-67.6,–
CCn1c(COc2cc(C)cc(C)c2)nnc1SCC(=O)N1CCN(c2ccccc2)CC1,–,–,73,–,–,–
COc1ccc(S(=O)(=O)N2CCOCC2)cc1NC(=O)c1cccc2c(=O)c(C)c(-c3ccccc3)oc12,–,–,–,–,–,–
CCCN(CCC)c1ccc(CC(=O)NC(C)Cc2ccccc2)cc1 (stereo not drawn),–,–,–,–,–,98
COCCn1cnnc1SCC(=O)Nc1ccc(N2CCCCC2)cc1,·,·,·,·,·,95
SMILES,HCV core dimer,AI-2 QS modul,PHOSPHO1 inh,HSF1 activator,HSF1 inh,ALR inh
COc1ccc(/C=N/n2cncn2)cc1CSc1ccccn1,–,–,–,–,–,99
CCOc1ccc(-c2[nH]ncc2-c2ccc(OC)c(OC)c2)c(O)c1,–,·,–,·,·,–
CC(c1c(O)c2ccccc2[nH]c1=O)C1(C)CCC(O)C(C)(C)O1 (stereo not drawn),–,–,–,–,–,–
CCCC(=O)n1nc(-c2cccnc2)nc1NCc1ccc(OC)cc1,·,–,–,–,–,·
O=c1cc(NCCc2ccccc2)c2ccccc2o1,–,–,–,57,–,·
CC(=O)n1cc(Nc2ccc([N+](=O)[O-])cc2)c2ccccc21,–,–,–,–,–,–
COc1ccc(C(=O)Nc2c(N)nc(SCC(=O)c3ccccc3)[nH]c2=O)cc1,–,–,–,–,–,–
CC[n+]1ccc(C(=O)NCc2ccccc2)cc1,–,–,–,–,–,–
CC(C)CC(=O)N1CC(C)N(C(=O)CC(C)C)CC1C (stereo not drawn),–,–,–,–,–,–

# Assay outcomes deposited in PubChem BioAssay by several laboratories.
